Tests used:
Format in all cases: functional
SN12C [1] = assay: Cytotoxicity against human SN12C cells assessed as cell growth at 0.01 uM after 48 hrs by sulforhodamine B assay; conditions: read-out: Activity
MCF7 = assay: Cytotoxicity against human MCF7 cells assessed as cell growth at 0.01 uM after 48 hrs by sulforhodamine B assay; conditions: MCF7, 48 h, read-out: Activity
[2] = Cytotoxicity against human Hs 578T cells assessed as cell growth at 0.01 uM after 48 hrs by sulforhodamine B assay; conditions: read-out: Activity
Outline: (§1)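 Five-dose NCI panel run at 0.01, 0.1, 1, 10 and 100 µM. Cells were in RPMI 1640 with 5% FBS and 2 mM L-glutamine, seeded at 5000–40,000 cells/well and pre-incubated 24 h. Drug was diluted from a DMSO stock into medium with 50 µg/ml gentamicin. Exposure was 48 h at 37 °C, 5% CO2. Cells were fixed with cold TCA and stained with 0.4% SRB, read at 515 nm. Percent growth came from time-zero, control and test absorbances.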

CCRF-CEM = assay: Cytotoxicity against human CCRF-CEM cells assessed as cell growth at 0.1 uM after 48 hrs by sulforhodamine B assay; conditions: read-out: Activity
Outline: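 CCRF-CEM suspension leukemia cells in RPMI 1640 with 5% FBS and 2 mM L-glutamine, plated 24 h before dosing. Five concentrations (0.01–100 µM) were applied from a DMSO stock for 48 h at 37 °C. Settled cells were fixed with 80% TCA (final 16%) and stained with SRB, with read-out at 515 nm. Percent growth was derived from time-zero and control absorbances.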

SK-MEL-5 = assay: Cytotoxicity against human SK-MEL-5 cells assessed as cell growth at 0.1 uM after 48 hrs by sulforhodamine B assay; conditions: SK-MEL-5, 48 h, read-out: Activity
SN12C [3] = assay: Cytotoxicity against human SN12C cells assessed as cell growth at 0.1 uM after 48 hrs by sulforhodamine B assay; conditions: read-out: Activity
M14 = assay: Cytotoxicity against human M14 cells assessed as cell growth at 100 uM after 48 hrs by sulforhodamine B assay; conditions: M14, 48 h, read-out: Activity
SK-MEL-2 [4] = assay: Cytotoxicity against human SK-MEL-2 cells assessed as cell growth at 100 uM after 48 hrs by sulforhodamine B assay; conditions: SK-MEL-2, 48 h, read-out: Activity
SK-MEL-28 [5] = assay: Cytotoxicity against human SK-MEL-28 cells assessed as cell growth at 100 uM after 48 hrs by sulforhodamine B assay; conditions: SK-MEL-28, 48 h, read-out: Activity
HL-60(TB) = assay: Cytotoxicity against human HL-60(TB) cells assessed as cell growth at 1 uM after 48 hrs by sulforhodamine B assay; conditions: HL-60, 48 h, read-out: Activity
Outline: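 NCI five-dose screen on the HL-60(TB) leukaemia line, grown in RPMI 1640 with 5% FBS and 2 mM L-glutamine and plated for 24 h before dosing. DMSO stocks were diluted in medium. Cells were exposed 48 h at 37 °C, then settled cells were fixed in 16% TCA (final) and stained with SRB, absorbance 515 nm. Percent growth = (Ti−Tz)/(C−Tz)×100, or (Ti−Tz)/Tz×100 when Ti<Tz.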

SR = assay: Cytotoxicity against human SR cells assessed as cell growth at 1 uM after 48 hrs by sulforhodamine B assay; conditions: read-out: Activity
MDA-MB-231 = assay: Cytotoxicity against human MDA-MB-231 cells assessed as cell growth at 100 uM after 48 hrs by sulforhodamine B assay; conditions: MDA-MB-231, 48 h, read-out: Activity
NCI-H522 = assay: Cytotoxicity against human NCI-H522 cells assessed as cell growth at 1 uM after 48 hrs by sulforhodamine B assay; conditions: NCI-H522, 48 h, read-out: Activity
LOX IMVI [6] = assay: Cytotoxicity against human LOXIMVI cells assessed as cell growth at 1 uM after 48 hrs by sulforhodamine B assay; conditions: read-out: Activity
SK-MEL-2 [7] = assay: Cytotoxicity against human SK-MEL-2 cells assessed as cell growth at 1 uM after 48 hrs by sulforhodamine B assay; conditions: SK-MEL-2, 48 h, read-out: Activity
SK-MEL-28 [8] = assay: Cytotoxicity against human SK-MEL-28 cells assessed as cell growth at 1 uM after 48 hrs by sulforhodamine B assay; conditions: SK-MEL-28, 48 h, read-out: Activity
RXF 393 = assay: Cytotoxicity against human RXF393 cells assessed as cell growth at 1 uM after 48 hrs by sulforhodamine B assay; conditions: RXF 393, 48 h, read-out: Activity
T47D = assay: Cytotoxicity against human T47D cells assessed as cell growth at 1 uM after 48 hrs by sulforhodamine B assay; conditions: read-out: Activity
A549 = assay: Cytotoxicity against human A549 cells assessed as cell growth at 10 uM after 48 hrs by sulforhodamine B assay; conditions: A549, 48 h, read-out: Activity
Outline: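 NCI-60 five-dose screen. Cells were grown in RPMI 1640 with 5% FBS and 2 mM L-glutamine and preincubated 24 h. Compound (DMSO stock) was tested at 0.01, 0.1, 1, 10 and 100 µM for 48 h at 37 °C. Cells were fixed in situ with cold TCA (final 10%) and stained with 0.4% SRB. A515 was read, and percent growth was calculated against time-zero and control plates.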

HOP-62 = assay: Cytotoxicity against human HOP62 cells assessed as cell growth at 10 uM after 48 hrs by sulforhodamine B assay; conditions: HOP-62, 48 h, read-out: Activity; outline: as §1
OVCAR-4 = assay: Cytotoxicity against human OVCAR4 cells assessed as cell growth at 10 uM after 48 hrs by sulforhodamine B assay; conditions: OVCAR-4, 48 h, read-out: Activity
OVCAR-8 = assay: Cytotoxicity against human OVCAR8 cells assessed as cell growth at 10 uM after 48 hrs by sulforhodamine B assay; conditions: OVCAR-8, 48 h, read-out: Activity
[9] = Cytotoxicity against human Hs 578T cells assessed as cell growth at 10 uM after 48 hrs by sulforhodamine B assay; conditions: read-out: Activity; outline: as §1
RPMI-8226 = assay: Cytotoxicity against human RPMI8226 cells assessed as cell growth at 100 uM after 48 hrs by sulforhodamine B assay; conditions: RPMI-8226, 48 h, read-out: Activity
MOLT-4 = assay: Cytotoxicity against human MOLT4 cells assessed as cell growth at 0.01 uM after 48 hrs by sulforhodamine B assay; conditions: MOLT-4, 48 h, read-out: Activity
LOX IMVI [10] = assay: Cytotoxicity against human LOXIMVI cells assessed as cell growth at 0.01 uM after 48 hrs by sulforhodamine B assay; conditions: read-out: Activity
MDA-MB-435 = assay: Cytotoxicity against human MDA-MB-435 cells assessed as cell growth at 0.01 uM after 48 hrs by sulforhodamine B assay; conditions: MDA-MB-435, 48 h, read-out: Activity
EKVX = assay: Cytotoxicity against human EKVX cells assessed as cell growth at 10 '-5 M after 48 hrs by sulforhodamine B assay; conditions: read-out: Activity
Outline: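 Primary one-dose screen across the NCI 60-line panel at 10 µM. Cells were grown in RPMI 1640 with 5% FBS and 2 mM L-glutamine and held 24 h before drug. Drug was diluted from a DMSO concentrate. Exposure was 48 h at 37 °C, 5% CO2. Cells were fixed with TCA and stained with SRB, with absorbance read at 515 nm. Percent growth was calculated against time-zero and untreated control.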

Structure (SMILES)	growth at 0.01 µM (SN12C [1]) [%]	growth at 0.01 µM (MCF7) [%]	growth at 0.01 µM [2] [%]	growth at 0.1 µM (CCRF-CEM) [%]	growth at 0.1 µM (SK-MEL-5) [%]	growth at 0.1 µM (SN12C [3]) [%]	growth at 100 µM (M14) [%]	growth at 100 µM (SK-MEL-2 [4]) [%]	growth at 100 µM (SK-MEL-28 [5]) [%]	growth at 1 µM (HL-60(TB)) [%]	growth at 1 µM (SR) [%]	growth at 100 µM (MDA-MB-231) [%]	growth at 1 µM (NCI-H522) [%]	growth at 1 µM (LOX IMVI [6]) [%]	growth at 1 µM (SK-MEL-2 [7]) [%]	growth at 1 µM (SK-MEL-28 [8]) [%]	growth at 1 µM (RXF 393) [%]	growth at 1 µM (T47D) [%]	growth at 10 µM (A549) [%]	growth at 10 µM (HOP-62) [%]	other results
Cc1ccc2nc(Nc3c(C)cccc3C)sc2c1	88	90	92	89	92	86	53	53	55	56	19	-6	38	62	67	66	52	75	44	39	growth at 10 µM (OVCAR-4): 55%; growth at 10 µM (OVCAR-8): 67%; growth at 10 µM [9]: 40%; growth at 100 µM (RPMI-8226): 73%; growth at 0.01 µM (MOLT-4): 104%; growth at 0.01 µM (LOX IMVI [10]): 94%; growth at 0.01 µM (MDA-MB-435): 95%; growth at 10 µM (EKVX): 54.1%
Clc1cccc(Cl)c1Nc1nc2cccc(Cl)c2s1	91	90	87	93	90	85	-56	-44	-69	63	51	-70	51	55	71	77	45	46	-65	-93	growth at 10 µM (OVCAR-4): -90%; growth at 10 µM (OVCAR-8): -71%; growth at 10 µM [9]: -41%; growth at 100 µM (RPMI-8226): -13%; growth at 0.01 µM (MOLT-4): 107%; growth at 0.01 µM (LOX IMVI [10]): 94%; growth at 0.01 µM (MDA-MB-435): 96%; growth at 10 µM (EKVX): -7.99%

Source: ChEMBL document CHEMBL2040734, “Benzothiazoles: search for anticancer agents” (2012)
